Test results published in article PMC2729716 (Biochemistry, 2009).
Where no end group is shown, it is not given here.

Assays:
HIV Vif = settings: micromolar levels of chelator; cited from earlier work
[1] = Zinc-induced aggregation by light scattering; format: physicochemical; settings: 15 µM peptide, 1 molar equivalent Zn2+, 200 mM MOPS pH 7.4, 80 mM NaCl, 1.8 mM TCEP, 20 °C, 200 s
In short: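 Wild-type and mutant peptides handled anaerobically in TCEP buffers; concentration set by A280 in 6M guanidine hydrochloride. Zn(NO3)2 hand-mixed into sample in a Peltier-held cuvette. Light scattering followed over time on a single-photon counting fluorometer; single exponential functions fitted to intensity versus time.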

[2] = tested on: GST-Cul5 (human Cul5 amino acids 1–384); assay: HCCHp pull-down by GST-Cul5; format: binding; settings: GST control, 40 µM Zn(NO3)2 vs no zinc
In short: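 GST-Cul5 (human Cul5 residues 1–384, from E. coli) immobilised on glutathione resin, 10 min at 4 °C, in 50 mM HEPES pH 7.4, 150 mM NaCl, 200 µM TCEP; 20 µM peptide added for 10 min; split, ±40 µM Zn(NO3)2 for 10 min; six washes; SDS-PAGE, SYPRO Ruby stain; bands normalised to a 27-kDa marker and quantified against peptide and GST-Cul5 standard curves.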

| Compound | Effect of chelator on Cul5 recruitment and APOBEC3G degradation (HIV Vif) | Total change in scattered light intensity, rank order of peptides [1] | Change in amount of HCCHp bound to GST when zinc was included [2] |
| --- | --- | --- | --- |
| c1ccc(CN(CCN(Cc2ccccn2)Cc2ccccn2)Cc2ccccn2)nc1 [N,N,N′,N′-tetrakis-(2-pyridylmethyl) ethylenediamine] | inhibits Cul5 recruitment and APOBEC3G degradation |  |  |
| ELADQLIALYYFDCFSDSAIRKALLGHIVSPRCEYQAGHNKV (cysteines drawn unpaired) [H108A] |  | H108A < H139A < H127A < wild type < C114S < C114/133S < C133S |  |
| ELADQLIHLYYFDCFSDSAIRKALLGAIVSPRCEYQAGHNKV (cysteines drawn unpaired) [H127A] |  | H108A < H139A < H127A < wild type < C114S < C114/133S < C133S |  |
| ELADQLIHLYYFDCFSDSAIRKALLGHIVSPRCEYQAGANKV (cysteines drawn unpaired) [H139A] |  | H108A < H139A < H127A < wild type < C114S < C114/133S < C133S |  |
| ELADQLIHLYYFDCFSDSAIRKALLGHIVSPRCEYQAGHNKV (cysteines drawn unpaired) [HCCHp] |  | H108A < H139A < H127A < wild type < C114S < C114/133S < C133S | did not increase significantly |
| ELADQLIHLYYFDCFSDSAIRKALLGHIVSPRSEYQAGHNKV [C133S] |  | H108A < H139A < H127A < wild type < C114S < C114/133S < C133S |  |
| ELADQLIHLYYFDSFSDSAIRKALLGHIVSPRCEYQAGHNKV [C114S] |  | H108A < H139A < H127A < wild type < C114S < C114/133S < C133S |  |
